Experimental data from different studies.
Protocols differ between the studies behind these lines.

Structure (SMILES)	tested on	test	test system	setting	quantity	result
COc1cc(C(=O)c2cc3c(-c4ccccc4)c(O)ccc3o2)cc(OC)c1OC	CCRF-CEM	cell growth or viability		72 h	IC50	> 50 µM
Cc1ccc(-c2nc3ccc(C)cn3c2CC(=O)N(C)C)cc1	Mycobacterium marinum	microbial growth		5 days	MIC	> 50 µM
N#Cc1ccc(NC(=S)NN=Cc2ccccc2)cc1	CCRF-CEM	cell growth or viability		72 h	IC50	83 mg/L
Nc1ccn(C[C@@H](CO)OCP(=O)(O)O)c(=O)n1	Cowpox virus	viral replication			IC50	30 µM
O=c1[nH]c(=O)n([C@H]2C[C@H](O)[C@@H](CO)O2)cc1/C=C/Br	Cowpox virus	microbial growth			MIC50	50 µM
N#Cc1ccc(NC(=S)NN=Cc2ccc(N(CCCl)CCCl)cc2)cc1	CCRF-CEM	cell growth or viability		72 h	IC50	0.7 mg/L
COC(=O)c1cc(-c2cccc(NC(=O)Nc3ccc(C(F)(F)F)cc3)c2)on1	Mycolicibacterium fortuitum	microbial growth, broth dilution	ATCC6841	48 h	MIC	> 64 mg/L
CC(C(=O)n1nnc2ccccc21)c1cccc(C(OC(=O)n2nnc3ccccc32)c2ccccc2)c1 (stereo not drawn)	CCRF-CEM	cell growth or viability		72 h	IC50	67 µM
NCC(=O)Nc1ccc(-n2nc(C(F)(F)F)cc2-c2ccc3c(ccc4ccccc43)c2)cc1	Human immunodeficiency virus 1	viral replication, inhibitor	human PBMC	clinical isolate	IC90	2.25 µM
CCOC(=O)c1nnn(-c2cccc(NC(=O)Nc3ccc(Cl)c(Cl)c3)c2)c1C	Mycolicibacterium fortuitum	microbial growth, broth dilution	ATCC6841	48 h	MIC	> 64 mg/L
Nc1ccn(C[C@@H](CO)OCP(=O)(O)O)c(=O)n1	Cowpox virus	microbial growth			MIC50	22 µM
CC(C)CN(C[C@@H](O)[C@H](Cc1ccccc1)NC(=O)O[C@H]1CO[C@H]2OCC[C@H]21)S(=O)(=O)c1ccc(N)cc1	Human immunodeficiency virus 1	viral replication	MT4		IC50	0.0032 µM
COC(=O)c1cc(-c2cccc(NC(=O)Nc3ccc(F)cc3)c2)on1	Mycolicibacterium fortuitum	microbial growth, broth dilution	ATCC6841	48 h	MIC	> 64 mg/L
CO[C@H]1/C=C/O[C@@]2(C)Oc3c(C)c(O)c4c(O)c(c(/C=N/N5CCN(C)CC5)c(O)c4c3C2=O)NC(=O)/C(C)=C\C=C\[C@H](C)[C@H](O)[C@@H](C)[C@@H](O)[C@@H](C)[C@H](OC(C)=O)[C@@H]1C	Mycobacterium marinum	microbial growth	ATCC927		MIC	< 0.2 mg/L
COC(=O)c1cc(-c2cccc(NC(=O)NCc3ccccc3)c2)on1	Mycolicibacterium fortuitum	microbial growth, broth dilution	ATCC6841	48 h	MIC	> 64 mg/L
CCOC(=O)c1c(CSc2ccccc2)n(C)c2cc(Br)c(O)c(CN(C)C)c12.Cl.O	Cowpox virus	microbial growth			MIC50	> 20 mg/L
CC(C(=O)NCc1ccccc1)c1cccc(C(OC(=O)NCc2ccccc2)c2ccccc2)c1 (stereo not drawn)	CCRF-CEM	cell growth or viability		72 h	IC50	2.7 µM
COC(=O)c1cc(-c2cccc(NC(=S)Nc3ccc([N+](=O)[O-])cc3)c2)on1	Mycolicibacterium fortuitum	microbial growth, broth dilution	ATCC6841	48 h	MIC	> 64 mg/L
